# Data taken from ChEMBL document CHEMBL3120059, “Flavonoids, flavonoid metabolites, and phenolic acids inhibit oxidative stress in the neuronal cell line HT-22 monitored by ECIS and MTT assay: a comparative study” (J Nat Prod, 2014).
# The source made the active and inactive calls. No cut-off for these calls is given here.
# Tests used:
# HT-22 [1] = experiment: Neuroprotective activity in mouse HT22 cells assessed as reduction of t-BOOH-induced oxidative stress at 40 uM preincubated for 3 hrs followed by t-BOOH induction measured after 20 hrs by MTT assay; assay type: functional, cell-based
# Outline: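 Run in the ECIS wells right after impedance recording ended, 20 h after t-BOOH (3 h, 40 μM compound preincubation; 300 μM t-BOOH). MTT stock (4 mg/mL in PBS) was diluted 1:10 in medium and incubated 1 h. Lysis was with 10% SDS pH 4.1, A560 read next day. Viability is given as % of untreated control, mean ± SD of three independent experiments.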
# HT-22 [2] = experiment: Neuroprotective activity in mouse HT22 cells assessed as reduction of t-BOOH-induced oxidative stress at 40 uM preincubated for 3 hrs followed by t-BOOH induction measured for 20 hrs by time-resolved ECIS analysis; assay type: functional, cell-based
# Outline: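 HT-22 cells on 8-well gold-electrode arrays precoated with glutaraldehyde-crosslinked gelatin, seeded at 6 × 10^5 cells/well and grown 2−3 days to confluence (37 °C, 5% CO2). After 1 h baseline, compound (40 μM final, DMSO <0.1%) was added for 3 h, then 300 μM t-BOOH. Impedance was recorded 20 h, |Z| normalized to the last pre-t-BOOH value; three independent experiments.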
# HT-22 [3] = experiment: Neuroprotective activity in mouse HT22 cells assessed as t-BOOH-induced toxicity at 40 uM preincubated for 3 hrs followed by t-BOOH induction measured after 9 hrs by MTT assay; assay type: functional, cell-based
# Outline: (§1)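 Confluent HT-22 cells under the ECIS conditions: 3 h preincubation with 40 μM compound, then 300 μM t-BOOH. MTT reaction was started 4.5 h or 9 h after t-BOOH addition. Viability is expressed relative to untreated control.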
# HT-22 [4] = experiment: Neuroprotective activity in mouse HT22 cells assessed as reduction of glutamate-induced oxidative stress by ECIS analysis; assay type: functional, cell-based
# HT-22 [5] = experiment: Neuroprotective activity in mouse HT22 cells assessed as reduction of glutamate-induced oxidative stress after 24 hrs by MTT assay; assay type: functional, cell-based
# Outline: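 Unconfluent HT-22 cells seeded at 5 × 10^3/well, cultured 24 h, then incubated 24 h with compound plus 5 mM glutamate. MTT stock (4 mg/mL) was diluted 1:10 and incubated 3 h. Lysis was with 10% SDS pH 4.1, A560 read next day. Viability is % of untreated control; three independent experiments, each in quadruplicate.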
# HT-22 [6] = experiment: Cytotoxicity against mouse HT22 cells assessed as cell viability after 24 hrs by MTT assay; assay type: cell-based; settings: ht-22, 24 h
# HT-22 [7] = experiment: Cytotoxicity against mouse HT22 cells assessed as cell viability at 40 uM after 24 hrs by MTT assay; assay type: cell-based; settings: ht-22, 24 h
# Outline: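 Confluent-layer MTT. Gelatin-precoated 96-well plates were seeded at 5 × 10^4 HT-22 cells/well and grown 24 h to confluence, then exposed 24 h to 40 μM compound (DMSO <0.1%). MTT stock (4 mg/mL) was diluted 1:10 and incubated 1 h. Lysis was with 10% SDS pH 4.1, A560 read next day. Results are % of untreated control, ≥3 independent experiments.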
# HT-22 [8] = experiment: Neuroprotective activity in mouse HT22 cells assessed as t-BOOH-induced toxicity at 40 uM preincubated for 3 hrs followed by t-BOOH induction measured after 4.5 hrs by MTT assay; assay type: functional; outline: as §1
# HT-22 [9] = experiment: Neuroprotective activity in mouse HT22 cells assessed as reduction of t-BOOH-induced oxidative stress preincubated for 3 hrs followed by t-BOOH induction measured for 20 hrs by time-resolved ECIS analysis; assay type: functional, cell-based
# Outline: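 HT-22 cells grown to confluence (2–3 days) on gelatin/glutaraldehyde-precoated gold electrode arrays, 37 °C, 5% CO2; 1 h baseline equilibration, then compounds (DMSO <0.1%, 40 μM final; positive control 10–50 μM) preincubated 3 h before 300 μM t-BOOH. Impedance magnitude |Z| recorded 20 h further, normalized to last value before t-BOOH; three independent experiments, mean ± SD.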
Structure (SMILES),Activity (HT-22 [1]),Activity (HT-22 [2]),Activity (HT-22 [3]),Activity (HT-22 [7]),also measured
O=c1cc(-c2ccc(O)cc2)oc2cc(O)cc(O)c12,inactive,inactive,–,–,–
O=c1cc(-c2ccc(O)c(O)c2)oc2cc(O)cc(O)c12,Active,–,Active,–,–
O=C(O)[C@H]1O[C@@H](Oc2c(-c3ccc(O)c(O)c3)oc3cc(O)cc(O)c3c2=O)[C@H](O)[C@@H](O)[C@@H]1O,–,–,–,–,Activity (HT-22 [4]): inactive; Activity (HT-22 [5]): inactive
O=C1C[C@@H](c2ccc(O)c(O)c2)Oc2cc(O)cc(O)c21 [ERIODICTYOL],Active,–,Active,–,Activity (HT-22 [4]): Active; Activity (HT-22 [5]): Dose-dependent effect; Activity (HT-22 [6]): Dose-dependent effect
COc1cc(-c2oc3cc(O)cc(O)c3c(=O)c2O)ccc1O,inactive,inactive,–,–,–
O=C(O)Cc1cccc(O)c1 [3-Hydroxyphenylacetate],–,–,–,Non-toxic,–
COC(=O)/C=C/c1ccc(O)c(O)c1 [METHYLCAFFEATE],Active,Active,Active,Non-toxic,–
Oc1ccccc1O [CATECHOL],Active,Active,Active,Toxic,–
O=c1c(O)c(-c2ccc(O)c(O)c2)oc2cc(O)cc(O)c12 [QUERCETIN],Active,–,Active,–,Activity (HT-22 [8]): 70%; Activity (HT-22 [9]): Dose-dependent effect
COc1cc(/C=C/C(=O)O)ccc1O [FERULATE],inactive,inactive,–,Non-toxic,–
COC(=O)[C@H]1O[C@@H](Oc2c(-c3ccc(O)c(O)c3)oc3cc(O)cc(O)c3c2=O)[C@H](O)[C@@H](O)[C@@H]1O,–,–,–,–,Activity (HT-22 [4]): inactive; Activity (HT-22 [5]): inactive
COC(=O)Cc1ccc(O)c(O)c1,Active,Active,Active,Non-toxic,Activity (HT-22 [8]): 70%
O=C1C[C@@H](c2ccc(O)cc2)Oc2cc(O)cc(O)c21,inactive,inactive,–,–,–
O=c1c(O)c(-c2ccc(O)cc2)oc2cc(O)cc(O)c12 [KAEMPFEROL],inactive,inactive,–,–,Activity (HT-22 [5]): Dose-dependent effect; Activity (HT-22 [6]): Dose-dependent effect
Cc1ccc(O)c(O)c1,Active,Active,Active,Non-toxic,Activity (HT-22 [8]): 70%
COC(=O)/C=C/c1ccc(O)c(OC)c1,inactive,inactive,–,Non-toxic,–
Oc1cc(O)c2c(c1)OC(c1ccc(O)c(O)c1)C(O)C2 (stereo not drawn),inactive,inactive,–,–,–
Oc1cc(O)c2c(c1)O[C@H](c1ccc(O)c(O)c1)[C@H](O)[C@H]2c1c(O)cc(O)c2c1O[C@H](c1ccc(O)c(O)c1)[C@@H](O)C2,inactive,inactive,–,–,–
"O=C(O)Cc1ccc(O)c(O)c1 [3,4-DIHYDROXYPHENYLACETIC ACID]",–,–,–,Non-toxic,–
O=C(O)/C=C/c1ccc(O)c(O)c1 [CAFFEIC ACID],inactive,inactive,–,Non-toxic,–
